The source of these data is paper PMC5691919 (ACS Chemical Neuroscience, 2017).

As usually defined, the Ki is the equilibrium dissociation constant of an inhibitor or competing ligand from its target. Lower therefore signals higher affinity. One may read the EC50 as the concentration at which the effect is half-maximal. A higher EC50 goes with weaker potency.

Assay [1] addresses T1, rat MOR (C6-MOR) (Rattus norvegicus, UniProt P33535). The assay is described as follows: [3H]-diprenorphine competitive displacement binding, C6-MOR membranes. The gist of the method: (§1)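 Membranes came from C6 glioma cells stably expressing rat MOR or DOR, or CHO cells stably expressing human KOR. Membranes (20 μg protein) in 50 mM Tris-HCl pH 7.4 were incubated with 0.2 nM [³H]-diprenorphine and varying test compound concentrations for 1 h at room temperature, then filtered on GF/C. Nonspecific binding was defined with 10 μM naloxone. Ki came from logistic nonlinear regression; at least three assays in duplicate.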

The target in assay [2] is T2, rat DOR (C6-DOR) (Rattus norvegicus, UniProt P33533). The assay is described as follows: [3H]-diprenorphine competitive displacement binding, C6-DOR membranes. In short, it runs like this:
as §1

Assay [3] concerns the target T3, human KOR (CHO-KOR) (Homo sapiens, UniProt P41145). The assay is described as follows: [3H]-diprenorphine competitive displacement binding, CHO-KOR membranes. The gist of the method: as §1
Assay [4] deals with T1, rat MOR (C6-MOR). The assay can be described thus: Stimulation of [35S]-GTPγS binding, C6-MOR membranes. It counts as biochemical. The note with it: for Emax: read-out: % stimulation MOR; for % stimulation MOR: percent maximal stimulation relative to DAMGO at 10 μM. The gist of the method: (§2)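 Rat MOR or DOR (C6) and human KOR (CHO) membranes (10–20 μg protein) were incubated 1 h at 25 °C in 50 mM Tris-HCl, 100 mM NaCl, 5 mM MgCl₂, pH 7.4, with 0.1 nM [³⁵S]-GTPγS, 30 μM GDP and varying test compound concentrations, then filtered on GF/C. % stimulation was taken relative to 10 μM DAMGO (MOR), DPDPE (DOR) or U69,593 (KOR). EC50 came from nonlinear regression; at least three assays in duplicate.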
For orientation: GTPγS is a poorly hydrolysed GTP analogue; its binding reports G protein activation.

Assay [5] addresses T2, rat DOR (C6-DOR). The assay can be described thus: Stimulation of [35S]-GTPγS binding, C6-DOR membranes. Type of assay: biochemical. The note with it: for EC50 DOR: [35S]-GTPγS binding, mean (SEM); for EC50 DOR / % stimulation DOR: dns: does not stimulate; for % stimulation DOR: percent maximal stimulation relative to DPDPE at 10 μM. The gist of the method:
as §2

Assay [6] addresses T3, human KOR (CHO-KOR). The assay can be described thus: Stimulation of [35S]-GTPγS binding, CHO-KOR membranes. Type of assay: biochemical. As to conditions: for % stimulation KOR: percent maximal stimulation relative to U69,593 at 10 μM; for % stimulation KOR / EC50 KOR: dns: does not stimulate; for EC50 KOR: [35S]-GTPγS binding, mean (SEM). The gist of the method:
as §2

Where [7] appears, read: displacement of [3H]-diprenorphine, mean (SEM), n = 3.

“And” between values parts separate entries of the source, which are not always exact repeats. Identical values can stand only once. “Also recorded” adds a separate entry of the source.

With `Cc1cc(O)cc(C)c1C[C@H](N)C(=O)N[C@@H]1CCNc2ccc(Cc3ccccc3O)cc21` [Compound 4d], the Ki on rat MOR (C6-MOR) [1] turned out to be 0.26 nM; on rat DOR (C6-DOR) [2] it was 5.6 nM; at human KOR (CHO-KOR) [3] it was 5.7 nM. The EC50 on rat MOR (C6-MOR) [4] is 9.8 nM; on rat DOR (C6-DOR) [5], 1500 nM; at human KOR (CHO-KOR) [6], 270 nM. In addition, on rat MOR (C6-MOR) [4], the Emax was 89%. The “% stimulation KOR” value on human KOR (CHO-KOR) [6] is 67% and 67 (3.5) %.
Consider `COc1cccc2c1CC(Cc1ccc3c(c1)[C@H](NC(=O)[C@@H](N)Cc1c(C)cc(O)cc1C)CCN3)C2` (stereo partly drawn) [Compound 8a], for which the Ki at rat DOR (C6-DOR) [2] worked out at 2.3 nM. For the same compound, on human KOR (CHO-KOR) [3], the Ki stood at 67 nM. Also, the EC50 on rat MOR (C6-MOR) [4] is 1.9 nM. Moreover, the “% stimulation MOR” value on rat MOR (C6-MOR) [4] (dns: does not stimulate) is recorded as 48 (2.9) %. Moreover, on rat DOR (C6-DOR) [5], the “EC50 DOR” value is “dns^d” and the “% stimulation DOR” value was “dns^d”. Further, on human KOR (CHO-KOR) [6], the “EC50 KOR” value is recorded as “dns^d” and the “% stimulation KOR” value is “low affinity KOR antagonists; also recorded: dns^d”.
For `COc1cccc(Cc2ccc3c(c2)[C@H](NC(=O)[C@@H](N)Cc2c(C)cc(O)cc2C)CCN3)c1` [Compound 4b], the values for the inhibition constant Ki on rat MOR (C6-MOR) [1], at rat DOR (C6-DOR) [2] and at human KOR (CHO-KOR) [3] were 0.11 nM, 5.4 nM and 27 nM, respectively. The concentration giving a half-maximal response (EC50) on rat MOR (C6-MOR) [4] is 4.4 nM; at rat DOR (C6-DOR) [5], 230 nM. Further, on rat MOR (C6-MOR) [4], the Emax came to 99%. The “% stimulation DOR” value on rat DOR (C6-DOR) [5] is on record as 10 (2.6) %. Moreover, the “EC50 KOR” value at human KOR (CHO-KOR) [6] is “dns^d”. Further, the “% stimulation KOR” value at human KOR (CHO-KOR) [6] is “displayed no agonist effect; also recorded: dns^d”.
On rat MOR (C6-MOR) [1], `COc1ccc2c(c1)CC(Cc1ccc3c(c1)[C@H](NC(=O)[C@@H](N)Cc1c(C)cc(O)cc1C)CCN3)C2` (stereo partly drawn) [Compound 8b] had an inhibitory constant (Ki) of 0.08 nM. For the same compound, the inhibition constant Ki at human KOR (CHO-KOR) [3] amounted to 33 nM. For the same compound, at rat MOR (C6-MOR) [4], it took 7.9 nM to reach a half-maximal effect (EC50). Also, at rat MOR (C6-MOR) [4] (dns: does not stimulate), the “% stimulation MOR” value was 22 (3.7) %. At rat DOR (C6-DOR) [5], the “EC50 DOR” value is “dns^d” and the “% stimulation DOR” value is given as “dns^d”. On human KOR (CHO-KOR) [6], the “EC50 KOR” value is reported as “dns”; the “% stimulation KOR” value is “low affinity KOR antagonists and dns”.
Turning to `Cc1cc(O)cc(C)c1C[C@H](N)C(=O)N[C@@H]1CCNc2ccc(Cc3cccc(O)c3)cc21` [Compound 4e], the Ki at rat MOR (C6-MOR) [1] is 0.19 nM; on rat DOR (C6-DOR) [2], 1.4 nM; at human KOR (CHO-KOR) [3] it was 16 nM. In addition, the EC50 on rat MOR (C6-MOR) [4] came to 4.8 nM; at rat DOR (C6-DOR) [5] it was 140 nM; on human KOR (CHO-KOR) [6], 230 nM. Further, on rat MOR (C6-MOR) [4], the Emax was determined as 96%. Moreover, the “% stimulation DOR” value at rat DOR (C6-DOR) [5] was 67% and 67 (1.6) %.
As to `Cc1cc(O)cc(C)c1C[C@H](N)C(=O)N[C@@H]1CCNc2ccc(Cc3ccc(O)cc3)cc21` [Compound 4f], the affinity at rat MOR (C6-MOR) [1] corresponds to a Ki of 1.7 nM. Affinity on rat DOR (C6-DOR) [2] was put at a Ki of 130 nM. Further, the Ki on human KOR (CHO-KOR) [3] turned out to be 420 nM. Moreover, on rat MOR (C6-MOR) [4] ([35S]-GTPγS binding, mean (SEM), dns: does not stimulate), the “EC50 MOR” value is given as “dns”. Further, the “% stimulation MOR” value on rat MOR (C6-MOR) [4] (dns: does not stimulate) was “no stimulation of GTP binding and dns”. Also, at rat DOR (C6-DOR) [5], the “EC50 DOR” value is reported as “dns^d” and the “% stimulation DOR” value was “did not stimulate GTPγS binding; also recorded: dns^d”. On human KOR (CHO-KOR) [6], the “EC50 KOR” value is on record as “dns^d” and the “% stimulation KOR” value is recorded as “displayed no agonist effect; also recorded: dns^d”.
`Cc1cc(O)cc(C)c1C[C@H](N)C(=O)N[C@@H]1CCNc2ccc(CC3Cc4ccc(O)cc4C3)cc21` (stereo partly drawn) [Compound 8d] yielded a Ki at rat MOR (C6-MOR) [1] of 0.82 nM. At rat DOR (C6-DOR) [2], this compound displayed a Ki of 15 nM. The same compound had a Ki on human KOR (CHO-KOR) [3] of 41 nM. The compound also came in with an EC50 at rat MOR (C6-MOR) [4] of 7 nM. The “% stimulation MOR” value at rat MOR (C6-MOR) [4] (dns: does not stimulate) is reported as 16 (2.4) %. Besides, at rat DOR (C6-DOR) [5], the “EC50 DOR” value was “dns” and the “% stimulation DOR” value is listed as “dns”. Besides, at human KOR (CHO-KOR) [6], the “EC50 KOR” value is recorded as “dns”; the “% stimulation KOR” value is “low affinity KOR antagonists and dns”.
Turning to `Cc1cc(O)cc(C)c1C[C@H](N)C(=O)N[C@@H]1CCNc2ccc(CC3Cc4cccc(O)c4C3)cc21` (stereo partly drawn) [Compound 8c], the “Binding, Ki MOR” value at rat MOR (C6-MOR) [1] (setting [7]) is “subnanomolar binding affinity”. Moreover, the Ki at human KOR (CHO-KOR) [3] was determined as 0.77 nM. Further, the “Binding, Ki KOR” value on human KOR (CHO-KOR) [3] (setting [7]) was “subnanomolar binding affinity”. Besides, the “% stimulation MOR” value on rat MOR (C6-MOR) [4] (dns: does not stimulate) was 66 (3.3) %. Also, at rat DOR (C6-DOR) [5], the “EC50 DOR” value is recorded as “dns^d” and the “% stimulation DOR” value was “no stimulation at DOR; also recorded: dns^d”. Also, on human KOR (CHO-KOR) [6], a half-maximal effect (EC50) was put at 25 nM; the “% stimulation KOR” value is 92% and 92 (3.6) %.
With `COc1ccccc1Cc1ccc2c(c1)[C@H](NC(=O)[C@@H](N)Cc1c(C)cc(O)cc1C)CCN2` [Compound 4a], the inhibitory constant (Ki) on rat MOR (C6-MOR) [1] worked out at 0.34 nM; at rat DOR (C6-DOR) [2], 6.5 nM; at human KOR (CHO-KOR) [3], 54 nM. Also, the concentration for a half-maximal effect (EC50) on rat MOR (C6-MOR) [4] came out at 8.9 nM; on rat DOR (C6-DOR) [5], 130 nM; on human KOR (CHO-KOR) [6], 1000 nM. Also, at rat MOR (C6-MOR) [4], the Emax is 91%. The “% stimulation DOR” value on rat DOR (C6-DOR) [5] was 16 (2.2) %.
In the case of `COc1ccc(Cc2ccc3c(c2)[C@H](NC(=O)[C@@H](N)Cc2c(C)cc(O)cc2C)CCN3)cc1` [Compound 4c], the Ki was determined as 0.29 nM at rat MOR (C6-MOR) [1], 15 nM at rat DOR (C6-DOR) [2] and 100 nM on human KOR (CHO-KOR) [3]. The EC50 on rat MOR (C6-MOR) [4] turned out to be 9.3 nM. The “% stimulation MOR” value on rat MOR (C6-MOR) [4] (dns: does not stimulate) is reported as 55 (3.4) %. Further, the “EC50 DOR” value on rat DOR (C6-DOR) [5] is listed as “dns^d”. On rat DOR (C6-DOR) [5], the “% stimulation DOR” value is given as “did not stimulate GTPγS binding; also recorded: eliminating stimulation; also recorded: dns^d”. Besides, the “EC50 KOR” value at human KOR (CHO-KOR) [6] is “dns^d”. The “% stimulation KOR” value on human KOR (CHO-KOR) [6] was “displayed no agonist effect; also recorded: eliminating stimulation; also recorded: dns^d”.
